ChEMBL document CHEMBL4346702, “Development of CXCR4 modulators based on the lead compound RB-108” (Eur J Med Chem, 2019)
Values belong to the molecule of their own block, whether it stands above or below them. Calls of active or inactive are those of the source. No cut-off for these calls is given here.

Key:
[1] = target: C-X-C chemokine receptor type 4 (Homo sapiens) (UniProt P61073); experiment: (§1) Competitive inhibition of biotinylated TN14003 binding to CXCR4 in human MDA-MB-231 cells preincubated for 10 mins followed by biotinylated-TN14003 addition measured after 30 mins by streptavidin-rhodamine staining based fluorescence microscopic analysis; assay type: cell-based
Chain of C-X-C chemokine receptor type 4 (Homo sapiens) (P61073 whole entry): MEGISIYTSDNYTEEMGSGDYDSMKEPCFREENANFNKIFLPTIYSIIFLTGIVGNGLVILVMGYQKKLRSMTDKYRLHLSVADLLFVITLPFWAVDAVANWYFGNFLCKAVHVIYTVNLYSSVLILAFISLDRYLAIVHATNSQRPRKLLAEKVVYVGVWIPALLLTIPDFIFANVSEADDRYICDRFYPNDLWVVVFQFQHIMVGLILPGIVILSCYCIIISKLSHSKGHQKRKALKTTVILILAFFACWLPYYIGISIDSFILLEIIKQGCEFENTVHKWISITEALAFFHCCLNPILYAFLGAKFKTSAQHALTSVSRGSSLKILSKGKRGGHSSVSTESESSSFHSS
Summary of the method: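 MDA-MB-231 cells, 2 × 10⁴ per well, seeded two days ahead. Compound (1, 10, 100 or 1000 nM) added for 10 min at room temperature, then fixed in ice-cold 4% paraformaldehyde and rehydrated in PBS. Biotinylated TN14003 0.05 μg/mL for 30 min at RT, PBS washes, streptavidin-rhodamine (1:150) 30 min at RT. Read by fluorescence microscopy. EC = lowest concentration reducing rhodamine staining versus control.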

[2] = target: C-X-C chemokine receptor type 4 (Homo sapiens) (UniProt P61073); experiment: Inhibition of CXCR4-mediated chemotaxis in human MDA-MB-231 cells assessed as reduction in CXCL12alpha-induced cell invasion at 100 nM incubated for 22 hrs by hematoxylin/eosin dye-based matrigel assay relative to control
Summary of the method: (§2)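 Matrigel invasion chamber with MDA-MB-231 cells. Compound (100 nM) added to cells before seeding in the top chamber; CXCL12α 200 ng/mL in the bottom chamber as chemoattractant, serum-free medium. Incubated 22 h. Non-invading cells swabbed off; invaded cells fixed in methanol and H&E stained, then counted. Inhibition relative to untreated invasion.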

Mus musculus [3] = experiment: Antiinflammatory activity in C57BL/6J mouse assessed as inhibition of carrageenan-induced paw edema at 10 mg/kg, ip daily dosed 30 mins after carrageenan challenge and measured 74 hrs carrageenan challenge and 2 hrs post last dose by caliper method relative to control; assay type: functional
Summary of the method: (§3)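 Female C57BL/6J mice, five per group; 50 μL λ-carrageenan (1% w/v in saline) injected subcutaneously into one hind paw, 50 μL saline into the other as non-inflamed control. Vehicle-only i.p. controls. Sacrifice 74 h after challenge and 2 h after last dose. Paw thickness measured palm to back with caliper. Edema = injected minus contralateral paw. Suppression % = treated versus control group.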

[4] = target: C-X-C chemokine receptor type 4 (Homo sapiens) (UniProt P61073); experiment: as §1, with “Potency index, Ratio of EC for AMD3100 to EC for test compound for” for “Competitive”; assay type: cell-based
MCF-10A = experiment: Cytotoxicity against human MCF10A cells at 100 uM incubated for 24 hrs by CellTiter-96AQ based MTT assay; assay type: cell-based
Summary of the method: (§4)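 Cells seeded at 3000 per well and grown 24 h at 37 °C in CO₂. Treated with compound for 24 h at 37 °C, top concentration 100 μM. CellTiter 96AQ reagent added for 2 h more, then absorbance read at 490 nm.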

Mus musculus [5] = experiment: Antiinflammatory activity against carrageenan-induced paw oedema in C57BL/6J mouse assessed as paw swollen thickness at 10 mg/kg, ip daily dosed 30 mins after carrageenan challenge and measured 74 hrs carrageenan challenge and 2 hrs post last dose by caliper method (reference value: 0.68 millimeter); assay type: functional; summary of the method: as §3
[6] = Half life in Sprague-Dawley rat at 10 mg/kg, ig measured for 5 min to 6 hrs by LC/MS/MS analysis; assay type: ADME, organism-based; details: in vivo, po
Summary of the method: (§5)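 Two male SD rats given 10 mg/kg intragastrically in 10% DMSO/90% PBS. Blood drawn at 5, 15, 30 min and 1, 2, 4, 6 h, centrifuged 4000 rpm for 5 min at 4 °C. Protein precipitation, then LC/MS/MS in SRM mode with internal standard. Parameters from noncompartmental analysis of plasma concentration-time data.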

Mus musculus [7] = experiment: Antiinflammatory activity against carrageenan-induced paw oedema in C57BL/6J mouse assessed as hind paw thickness at 10 mg/kg, ip daily dosed 30 mins after carrageenan challenge and measured 74 hrs carrageenan challenge and 2 hrs post last dose by caliper method (reference value: 3.05 millimeter); assay type: functional; summary of the method: as §3
MDA-MB-231 = experiment: Cytotoxicity against human MDA-MB-231 cells at 100 uM incubated for 24 hrs by CellTiter-96AQ based MTT assay; assay type: cell-based; details: mda-mb-231, 24 h; summary of the method: as §4
[8] = Tmax in Sprague-Dawley rat at 10 mg/kg, ig measured for 5 min to 6 hrs by LC/MS/MS analysis; assay type: ADME, organism-based; details: in vivo, po; summary of the method: as §5
Mus musculus [9] = experiment: Antiinflammatory activity in C57BL/6J mouse assessed as reduction in carrageenan-induced accumulation of inflammatory cells in paw tissue at 10 mg/kg, ip daily dosed 30 mins after carrageenan challenge and measured 74 hrs carrageenan challenge and 2 hrs post last dose by H and E staining based histopathological analysis; assay type: functional, organism-based
SK-BR-3 = experiment: Cytotoxicity against human SKBR3 cells at 100 uM incubated for 24 hrs by CellTiter-96AQ based MTT assay; assay type: cell-based; details: sk-br-3, 24 h; summary of the method: as §4
Mus musculus [10] = experiment: Antiinflammatory activity in C57BL/6J mouse assessed as reduction of carrageenan-induced inflammation and tissue damage in paw by measuring edema volume and thickness at 10 mg/kg, ip daily dosed 30 mins after carrageenan challenge and measured 74 hrs carrageenan challenge and 2 hrs post last dose by H and E staining based histopathological analysis; assay type: functional, organism-based
[11] = target: C-X-C chemokine receptor type 4 (Homo sapiens) (UniProt P61073); experiment: Inhibition of CXCR4-mediated chemotaxis in human MDA-MB-231 cells assessed as reduction in CXCL12alpha-induced cell invasion incubated for 22 hrs by hematoxylin/eosin dye-based matrigel assay relative to control; details: concentration not given here; summary of the method: as §2

SMILES: Cc1ccc(S(=O)(=O)NCc2ccc(CNC(=O)c3ccc(F)nc3)cc2)cc1
EC [1]: > 1000 nM

SMILES: O=C(NCc1ccc(CNS(=O)(=O)c2ccc(Cl)cc2)cc1)c1ccc(F)cc1
EC [1]: 100 nM

SMILES: O=C(NCc1ccc(CNS(=O)(=O)c2cccc(F)c2)cc1)c1ccc(F)cc1
EC [1]: 1000 nM

SMILES: O=C(NCc1ccc(CNS(=O)(=O)c2ccc(CN3CCCC3)cc2)cc1)c1ccc(F)cc1
EC [1]: 1 nM
inhibition [2]: 92%
inhibition in vivo at 10 mg/kg (Mus musculus [3]): 20%
Ratio [4]: 1000

SMILES: O=C(NCc1ccc(CNS(=O)(=O)c2cccc(C(F)(F)F)c2)cc1)c1ccc(F)cc1
EC [1]: 100 nM
inhibition [2]: 93%
inhibition in vivo at 10 mg/kg (Mus musculus [3]): 20%

SMILES: Cc1ccc(S(=O)(=O)NCc2ccc(CNC(=O)c3ccc(F)cn3)cc2)cc1
EC [1]: 1000 nM

SMILES: Cc1cccc(S(=O)(=O)NCc2ccc(CNC(=O)c3ccc(F)cc3)cc2)c1
EC [1]: 1 nM

SMILES: CCN(CC)Cc1ccc(S(=O)(=O)NCc2ccc(CNC(=O)c3ccc(F)cc3)cc2)cc1
EC [1]: 1 nM
Ratio [4]: 1000

SMILES: Cc1ccc(S(=O)(=O)NCc2ccc(CNC(=O)c3ccc(F)cc3)cc2)cc1
inhibition in vivo at 10 mg/kg (Mus musculus [3]): 30%
inhibition [11]: 65%

SMILES: O=C(NCc1ccc(CNS(=O)(=O)c2cccnc2)cc1)c1ccc(F)cc1
EC [1]: 1000 nM

SMILES: O=C(NCc1ccc(CNS(=O)(=O)c2ccc([N+](=O)[O-])cc2)cc1)c1ccc(F)cc1
EC [1]: 1000 nM

More lines, main results first:

EC [1]: 10 nM
Ratio [4]: 100
SMILES: O=C(NCc1ccc(CNS(=O)(=O)c2ccc(CN3CCOCC3)cc2)cc1)c1ccc(F)cc1
inhibition [2]: 82%
inhibition in vivo at 10 mg/kg (Mus musculus [3]): 20%

EC [1]: 10 nM
t1/2 [6]: 4.77 h
Tmax [8]: 0.25 h
SMILES: O=C(NCc1ccc(CNS(=O)(=O)c2ccc3c(c2)CCO3)cc1)c1ccc(F)cc1
Activity (MCF-10A): Non-Toxic
inhibition [2]: 83%
Activity (Mus musculus [5]): 0.21 mm
inhibition in vivo at 10 mg/kg (Mus musculus [3]): 43%
Activity (Mus musculus [7]): 2.64 mm
Activity (MDA-MB-231): Non-Toxic
inhibition (Mus musculus [9]): Active
Activity (SK-BR-3): Non-Toxic
inhibition (Mus musculus [10]): Active

EC [1]: 10 nM
SMILES: O=C(NCc1ccc(CNS(=O)(=O)c2ccc(F)c(F)c2)cc1)c1ccc(F)cc1

EC [1]: 1 nM
SMILES: O=C(NCc1ccc(CNS(=O)(=O)c2cccc(Cl)c2)cc1)c1ccc(F)cc1
inhibition [2]: 95%
inhibition in vivo at 10 mg/kg (Mus musculus [3]): 20%

EC [1]: 10 nM
SMILES: O=C(NCc1ccc(CNS(=O)(=O)c2ccccc2F)cc1)c1ccc(F)cc1

EC [1]: 100 nM
SMILES: O=C(NCc1ccc(CNS(=O)(=O)c2ccc(-c3ccc(F)cc3)cc2)cc1)c1ccc(F)cc1

EC [1]: 100 nM
SMILES: Cc1ccccc1S(=O)(=O)NCc1ccc(CNC(=O)c2ccc(F)cc2)cc1

EC [1]: 1000 nM
SMILES: O=C(NCc1ccc(CNS(=O)(=O)c2cccc3ccccc23)cc1)c1ccc(F)cc1

EC [1]: 1000 nM
SMILES: O=C(NCc1ccc(CNS(=O)(=O)c2ccccc2Cl)cc1)c1ccc(F)cc1

EC [1]: 1 nM
SMILES: O=C(NCc1ccc(CNS(=O)(=O)c2ccc(F)cc2)cc1)c1ccc(F)cc1
